# Results reported in ChEMBL document CHEMBL2385051, “Facile synthesis of new imidazo[1,2-a]pyridines carrying 1,2,3-triazoles via click chemistry and their antiepileptic studies” (Bioorg Med Chem Lett, 2013).
# Active and inactive are the calls of the source. The calls are words filed in the database; no cut-off is given here.
# Key:
# [1] = test system: Mus musculus; assay: Neurotoxicity in NMRI mouse assessed as minimal motor impairment at 20 to 100 mg/kg, ip after 4 hrs by rotarod test; type: toxicity, organism-based; design: dose 20-100 mg/kg, route intraperitoneal; conditions: in vivo
# Summary of the method: (§1)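 Rotarod motor-impairment test in mice given 20, 40 and 100 mg/kg doses, read 0.5 and 4 h after administration. The value recorded is the minimal dose producing toxicity in more than 50% of mice.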
# [2] = test system: Mus musculus; assay: Neurotoxicity in NMRI mouse assessed as minimal motor impairment at 20 to 100 mg/kg, ip after 0.5 hrs by rotarod test; type: toxicity, organism-based; design: dose 20-100 mg/kg, route intraperitoneal; conditions: in vivo; summary of the method: as §1
# [3] = test system: Mus musculus; assay: Anticonvulsant activity in NMRI mouse assessed as protection against maximal electroshock-induced seizures at 20 to 100 mg/kg, ip after 4 hrs; type: functional, organism-based
# Summary of the method: (§2)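 Mice received 20, 40 and 100 mg/kg test doses. Seizures were induced by electrical shock (MES) or PTZ injection (scPTZ) at 0.5 and 4 h after dosing. The value recorded is the minimal dose protecting more than 50% of mice against seizure.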
# [4] = test system: Mus musculus; assay: Anticonvulsant activity in NMRI mouse assessed as protection against maximal electroshock-induced seizures at 20 to 100 mg/kg, ip after 0.5 hrs; type: functional, organism-based; summary of the method: as §2
# [5] = test system: Mus musculus; assay: Anticonvulsant activity in ip dosed NMRI mouse assessed as dose required to cause protection against subcutaneous pentylene tetrazole-induced seizure after 4 hrs; type: functional; conditions: read-out: MED; summary of the method: as §2
# [6] = test system: Mus musculus; assay: Anticonvulsant activity in ip dosed NMRI mouse assessed as dose required to cause protection against subcutaneous pentylene tetrazole-induced seizure after 0.5 hrs; type: functional; conditions: read-out: MED; summary of the method: as §2
# [7] = test system: Mus musculus; assay: Anticonvulsant activity in NMRI mouse assessed as protection against subcutaneous pentylene tetrazole-induced seizure at 20 to 100 mg/kg, ip after 0.5 hrs; type: functional, organism-based; summary of the method: as §2
# [8] = test system: Mus musculus; assay: Anticonvulsant activity in ip dosed NMRI mouse assessed as dose required to cause protection against maximal electroshock-induced seizures after 4 hrs; type: functional; conditions: read-out: MED; summary of the method: as §2
SMILES,Activity [1],Activity [2],Activity [3],Activity [4],minimal effective dose [5] [mg/kg],minimal effective dose [6] [mg/kg],Activity [7],minimal effective dose [8] [mg/kg]
O/N=C/c1c(-c2ccc(F)cc2)nc2ccc(Br)cn12,Non-toxic,Non-toxic,inactive,inactive,40,40,–,–
Cc1cccn2c(/C=N/OCc3cn(Cc4ccc(C#N)cc4)nn3)c(-c3ccccc3)nc12,Non-toxic,Non-toxic,inactive,inactive,40,–,inactive,–
Cc1ccc(-c2nc3ccc(Br)cn3c2/C=N/OCc2cn(Cc3ccc(C#N)cc3)nn2)cc1,Non-toxic,Non-toxic,inactive,inactive,40,40,–,–
COc1ccc(Cn2cc(CO/N=C/c3c(-c4ccc(C)cc4)nc4c(C)cccn34)nn2)cc1,Non-toxic,Non-toxic,–,inactive,100,40,–,100
N#Cc1ccc(Cn2cc(CO/N=C/c3c(-c4ccccc4)nc4ccc(Br)cn34)nn2)cc1,Non-toxic,Non-toxic,–,inactive,20,20,–,100
C#CCO/N=C/c1c(-c2ccc(F)cc2)nc2c(C)cccn12,Non-toxic,Non-toxic,inactive,inactive,100,–,inactive,–
COc1ccc(Cn2cc(CO/N=C/c3c(-c4ccccc4)nc4ccc(Br)cn34)nn2)cc1,Non-toxic,Non-toxic,inactive,inactive,40,–,inactive,–
Cc1cccn2c(/C=N/O)c(-c3ccc(F)cc3)nc12,Non-toxic,Non-toxic,inactive,inactive,40,–,inactive,–
Cc1ccc(Cn2cc(CO/N=C/c3c(-c4ccc(C)cc4)nc4ccc(Br)cn34)nn2)cc1,Non-toxic,Non-toxic,inactive,inactive,100,40,–,–
Cc1ccc(Cn2cc(CO/N=C/c3c(-c4ccc(F)cc4)nc4c(C)cccn34)nn2)cc1,Non-toxic,Non-toxic,inactive,inactive,40,–,inactive,–
C#CCO/N=C/c1c(-c2ccccc2)nc2c(C)cccn12,Non-toxic,Non-toxic,inactive,inactive,100,–,inactive,–
COc1ccc(Cn2cc(CO/N=C/c3c(-c4ccc(F)cc4)nc4c(C)cccn34)nn2)cc1,Non-toxic,Non-toxic,inactive,inactive,40,40,–,–
Cc1ccc(Cn2cc(CO/N=C/c3c(-c4ccc(F)cc4)nc4ccc(Br)cn34)nn2)cc1,Non-toxic,Non-toxic,inactive,inactive,100,–,inactive,–
CN1C(=O)CN=C(c2ccccc2)c2cc(Cl)ccc21 [DIAZEPAM],Non-toxic,Non-toxic,–,–,20,20,–,–
COc1ccc(Cn2cc(CO/N=C/c3c(-c4ccc(C)cc4)nc4ccc(Br)cn34)nn2)cc1,Non-toxic,Non-toxic,inactive,inactive,40,–,inactive,–
